Source: ChEMBL document CHEMBL3425440, “ent-Kaurane Diterpenoids from Chinese Liverworts and Their Antitumor Activities through Michael Addition As Detected in Situ by a Fluorescence Probe” (J Med Chem, 2015)
Activity calls are given as the source filed them. No cut-off for these calls is given here.

Columns and labels:
[1] = Cytotoxicity against human PC3 cells assessed as cell viability after 24 hrs by MTT assay; format: functional, cell-based; conditions: PC-3, 24 h
Summary of the method: (§1)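 Cells grown to about 50−70% confluence at 37 °C, 5% CO2, then exposed to compounds 24 h (DMSO vehicle control, cisplatin positive control). MTT (5 mg/mL stock) added for 4 h, formazan dissolved in DMSO, absorbance read at 570 nm. IC50 derived from percent viability; at least three independent experiments, mean ± SD.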

DU-145 = assay: Cytotoxicity against human DU145 cells assessed as cell viability after 24 hrs by MTT assay; format: functional, cell-based; conditions: DU-145, 24 h; summary of the method: as §1
[2] = Cytotoxicity against human RWPE1 cells assessed as cell viability after 24 hrs by MTT assay; format: cell-based; conditions: RWPE-1, 24 h; summary of the method: as §1
MDA-MB-231 = assay: Cytotoxicity against human MDA-MB-231 cells assessed as cell viability after 24 hrs by MTT assay; format: functional, cell-based; conditions: MDA-MB-231, 24 h; summary of the method: as §1
NCI-H1299 = assay: Cytotoxicity against human NCI-H1299 cells assessed as cell viability after 24 hrs by MTT assay; format: functional, cell-based; conditions: NCI-H1299, 24 h; summary of the method: as §1
K562 = assay: Cytotoxicity against human K562 cells assessed as cell viability after 24 hrs by MTT assay; format: functional, cell-based; conditions: K562, 24 h; summary of the method: as §1
[3] = Cytotoxicity against human HL60 cells assessed as cell viability after 24 hrs by MTT assay; format: functional, cell-based; conditions: HL-60, 24 h; summary of the method: as §1
PC-3 [4] = assay: Reduction in glutathione level in human PC3 cells at 5 uM preincubated for 4 hrs followed by fluorescence probe addition measured after 1 hr by 3-azido-7-(diethylamino)-2H-chromen-2-one fluorescence probe-based confocal microscopic analysis; format: functional, cell-based
Summary of the method: (§2)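 PC3 cells on glass coverslips treated with compound for 4 h (5 μM NEM as thiol-scavenger control), fixed in cold methanol/acetone (1:1) for 5 min. Stained with 30 μM azidocoumarin probe, which fluoresces on reaction with thiols, for 1 h at room temperature in the dark. Mean cellular fluorescence quantified by confocal microscopy; mean ± SD.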

[5] = Selectivity index, ratio of IC50 for human RWPE1 cells to IC50 for human PC3 cells; format: functional
PC-3 [6] = assay: Induction of apoptosis in human PC3 cells assessed as appearance of swelled/fused lysosomes at 8 uM after 2 hrs by LysoTracker Red and Hoechst 33342 staining-based confocal microscopic analysis; format: functional, cell-based
Summary of the method: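 PC3 cells given 8 μM compound for 2 h, then stained 30 min at 37 °C with 100 ng/mL LysoTracker Red and 10 μg/mL Hoechst 33342. Washed in PBS and imaged by confocal microscopy to assess lysosome swelling or fusion.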

[7] = Drug uptake in lysosome of human PC3 cells at 8 uM preincubated for 4 hrs followed by fluorescence probe addition measured after 1 hr by 3-azido-7-(diethylamino)-2H-chromen-2-one fluorescence probe-based confocal microscopic analysis; format: ADME, cell-based; conditions: pc-3, 1 h; summary of the method: as §2
PC-3 [8] = assay: Induction of apoptosis in human PC3 cells assessed as cathepsin B release from lysosome to cytosol at 8 uM measured over 48 hrs by Western blot analysis; format: functional, cell-based
Summary of the method: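 PC3 cells treated with 8 μM compound for the indicated times, lysed in RIPA buffer with protease inhibitors, protein quantified by BCA. Run on 12% SDS-PAGE, transferred to nitrocellulose, blocked in 5% milk/TBST. Probed overnight at 4 °C for cathepsin B with GAPDH loading control; ECL detection.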

PC-3 [9] = assay: Induction of reactive oxygen species formation in human PC3 cells at 6 uM by DCFH-DA staining-based flow cytometric analysis; format: functional, cell-based; conditions: TDE = time-dependent effect
Summary of the method: (§3)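 PC3 cells exposed to 6 μM compound for 4 h, with optional 5 mM NAC added 1 h beforehand. Loaded with 10 μM DCFH-DA at 37 °C for 30 min, washed, resuspended in PBS and read at once by flow cytometry. ROS expressed as ratio relative to control; Student's t test.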

PC-3 [10] = assay: Induction of reactive oxygen species formation in human PC3 cells at 6 uM after 4 hrs by DCFH-DA staining-based flow cytometric analysis in presence of antioxidant N-acetylcysteine; format: functional, cell-based; summary of the method: as §3
PC-3 [11] = assay: Cytotoxicity against human PC3 cells assessed as decrease in cell viability at 6 uM after 24 hrs by MTT assay in presence of antioxidant N-acetylcysteine; format: functional, cell-based
Summary of the method: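 PC3 cells pretreated with 5 mM NAC for 1 h, then given 6 μM compound with or without the antioxidant for 24 h. Viability read by MTT (formazan in DMSO, absorbance at 570 nm). Mean ± SD.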

PC-3 [12] = assay: Reduction in total glutathione level in human PC3 cells at 6 uM by DNTB-based assay; format: functional, cell-based; conditions: TDE = time-dependent effect
Summary of the method: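 PC3 cells exposed to 6 μM compound for the indicated times, lysed by freeze–thaw in protein removal agent and supernatant collected. Total glutathione read with DTNB at 412 nm; GSSG read after masking GSH with 2-vinylpyridine; GSH taken as the difference. Expressed relative to control.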

PC-3 [13] = assay: Reduction in glutathione level in human PC3 cells preincubated for 4 hrs followed by fluorescence probe addition measured after 1 hr by 3-azido-7-(diethylamino)-2H-chromen-2-one fluorescence probe-based confocal microscopic analysis; format: functional, cell-based; summary of the method: as §2
PC-3 [14] = assay: Reduction in glutathione level in human PC3 cells at 6 uM preincubated for 4 hrs followed by fluorescence probe addition by 3-azido-7-(diethylamino)-2H-chromen-2-one fluorescence probe-based confocal microscopic analysis; format: functional, cell-based; conditions: TDE = time-dependent effect; summary of the method: as §2
LNCaP = assay: Cytotoxicity against human LNCAP cells assessed as cell viability after 24 hrs by MTT assay; format: functional, cell-based; summary of the method: as §1
[15] = Cytotoxicity against human SKOV3 cells assessed as cell viability after 24 hrs by MTT assay; format: functional, cell-based; conditions: SK-OV-3, 24 h; summary of the method: as §1
LoVo = assay: Cytotoxicity against human LoVo cells assessed as cell viability after 24 hrs by MTT assay; format: functional, cell-based; summary of the method: as §1
[16] = Cytotoxicity against human T24 cells assessed as cell viability after 24 hrs by MTT assay; format: functional, cell-based; conditions: T-24, 24 h; summary of the method: as §1
[17] = Cytotoxicity against human SH-SY5Y cells assessed as cell viability after 24 hrs by MTT assay; format: functional, cell-based; summary of the method: as §1
[18] = Cytotoxicity against human A172 cells assessed as cell viability after 24 hrs by MTT assay; format: functional, cell-based; conditions: A 172, 24 h; summary of the method: as §1
[19] = Cytotoxicity against human Saos2 cells assessed as cell viability after 24 hrs by MTT assay; format: functional, cell-based; conditions: SAOS-2, 24 h; summary of the method: as §1

SMILES	IC50 [1]	IC50 (DU-145)	IC50 [2]	IC50 (MDA-MB-231)	IC50 (NCI-H1299)	IC50 (K562)	IC50 [3]	IC50 (LNCaP)	IC50 [15]	IC50 (LoVo)	IC50 [16]	IC50 [17]	IC50 [18]	IC50 [19]	also measured
C=C1C(=O)[C@@]23CC[C@H]4[C@@](C)(CCC[C@@]4(C)C(=O)O)[C@@H]2CC[C@]1(O)C3	30.1 µM	48.5 µM	27 µM	37.2 µM	32.8 µM	9.9 µM	7.9 µM								Activity (PC-3 [4]): Active
C=C1C(=O)[C@@]23CC[C@H]4[C@@](C)(CCC[C@@]4(C)C(=O)OCCN4CCN(C)CC4)[C@@H]2CC[C@]1(O)C3	8.2 µM	14.9 µM	29.3 µM	27.5 µM	10.9 µM	4.1 µM	3 µM								Ratio IC50 [5]: 3.6; Activity (PC-3 [6]): Active; Drug uptake [7]: Active; Activity (PC-3 [8]): Active
C=C1C(=O)[C@@]23CC[C@H]4[C@@](C)(CCC[C@@]4(C)C(=O)OC)[C@@H]2CC[C@]1(O)C3	6.1 µM	10.8 µM	7 µM	5.2 µM	9.2 µM	2.9 µM	1.5 µM								Activity (PC-3 [9]): tde; Activity (PC-3 [10]): inactive; Activity (PC-3 [11]): inactive; Activity (PC-3 [12]): tde; Activity (PC-3 [13]): Dose-dependent effect; Activity (PC-3 [14]): tde
C=C1C(=O)[C@H]2C[C@]1(O)CC1=C2[C@]2(C)CCCC(C)(C)[C@H]2CC1	2.2 µM	3.2 µM	6.3 µM	3.4 µM	2.6 µM	2.2 µM	1.9 µM	2.8 µM	2.9 µM	2.3 µM	2.3 µM	1.6 µM	2.7 µM	2.4 µM	Activity (PC-3 [4]): Active
C[C@@H]1C(=O)[C@H]2C[C@]1(O)CC1=C2[C@]2(C)CCC[C@](C)(C=O)[C@H]2CC1	> 50 µM	> 50 µM	> 50 µM	> 50 µM	> 50 µM	> 50 µM	> 50 µM	> 50 µM	> 50 µM	> 50 µM	> 50 µM	> 50 µM	> 50 µM	> 50 µM	
C[C@H]1C(=O)[C@@]23CC[C@@H]4C(C)(C)CCC[C@@]4(C)[C@@H]2[C@@H](O)C[C@@H]1C3	> 50 µM	> 50 µM	> 50 µM	> 50 µM	> 50 µM	> 50 µM	> 50 µM	> 50 µM	> 50 µM	> 50 µM	> 50 µM	> 50 µM	> 50 µM	> 50 µM	
C[C@H]1C(=O)[C@@]23CC[C@@H]4C(C)(C)[C@H](O)CC[C@@]4(C)[C@@H]2[C@@H](O)C[C@@H]1C3	> 50 µM	> 50 µM	> 50 µM	> 50 µM	> 50 µM	> 50 µM	> 50 µM	> 50 µM	> 50 µM	> 50 µM	> 50 µM	> 50 µM	> 50 µM	> 50 µM	
C=C1C(=O)[C@@]23CC[C@@H]4[C@@](C)(CO)CCC[C@@]4(C)C2=CC[C@]1(O)C3	5.5 µM	6.3 µM	11.7 µM	12.3 µM	10.7 µM	10.2 µM	3.7 µM	11.6 µM	8.6 µM	9 µM	10.4 µM	4.4 µM	4.4 µM	7.8 µM	
C[C@H]1C(=O)[C@@]23C[C@H](O)[C@@H]4[C@@](C)(CO)CCC[C@@]4(C)C2=CC[C@]1(O)C3	> 50 µM	> 50 µM	> 50 µM	> 50 µM	> 50 µM	> 50 µM	> 50 µM	> 50 µM	> 50 µM	> 50 µM	> 50 µM	> 50 µM	> 50 µM	> 50 µM	
C=C1C(O)[C@@]23CC[C@H]4[C@@](C)(CCC[C@@]4(C)C(=O)O)[C@@H]2CC[C@]1(O)C3 (stereo partly drawn)	> 50 µM	> 50 µM	> 50 µM	> 50 µM	> 50 µM	> 50 µM	> 50 µM	> 50 µM	> 50 µM	> 50 µM	> 50 µM	> 50 µM	> 50 µM	> 50 µM	
C[C@@H]1C(=O)[C@H]2C[C@]1(O)CC1=C2[C@]2(C)CCC[C@@](C)(CO)[C@H]2CC1	> 50 µM	> 50 µM	> 50 µM	> 50 µM	> 50 µM	> 50 µM	> 50 µM	> 50 µM	> 50 µM	> 50 µM	> 50 µM	> 50 µM	> 50 µM	> 50 µM	
C=C1C(=O)[C@H]2C[C@]1(O)CC1=C2[C@]2(C)CCC[C@](C)(CO)[C@H]2CC1	8.2 µM	9.4 µM	18.6 µM	10.4 µM											Activity (PC-3 [4]): Active
C=C1[C@@H]2C[C@H](O)[C@H]3[C@]4(C)CCCC(C)(C)[C@H]4CC[C@]3(C2)[C@@H]1O	> 50 µM	> 50 µM	> 50 µM	> 50 µM	> 50 µM	> 50 µM	> 50 µM	> 50 µM	> 50 µM	> 50 µM	> 50 µM	> 50 µM	> 50 µM	> 50 µM	
C[C@H]1C(=O)[C@@]23CC[C@@H]4[C@@](C)(C=O)CCC[C@@]4(C)C2=CC[C@]1(O)C3	> 50 µM	> 50 µM	> 50 µM	> 50 µM	> 50 µM	> 50 µM	> 50 µM	> 50 µM	> 50 µM	> 50 µM	> 50 µM	> 50 µM	> 50 µM	> 50 µM	
